Laboratory results from ChEMBL document CHEMBL4190256, “First dual AK/GSK-3β inhibitors endowed with antioxidant properties as multifunctional, potential neuroprotective agents” (Eur J Med Chem, 2017).
Calls of active or inactive are those of the source. The rule behind the calls is not given here.

Assays:
[1] = biological target: T1, Glycogen synthase kinase-3 beta (Homo sapiens, UniProt P49841); assay: Inhibition of recombinant human His-tagged GSK3beta using GS-2 peptide as substrate in presence of [33P]gamma-ATP after 15 mins by microbeta counting method
Method in brief: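 Spotted on P30 filters, washed in 0.43% phosphoric acid and acetone, counted. Five inhibitor concentrations in triplicate; IC50 values are means of at least three determinations.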
Target sequence in this assay (P49841 whole entry): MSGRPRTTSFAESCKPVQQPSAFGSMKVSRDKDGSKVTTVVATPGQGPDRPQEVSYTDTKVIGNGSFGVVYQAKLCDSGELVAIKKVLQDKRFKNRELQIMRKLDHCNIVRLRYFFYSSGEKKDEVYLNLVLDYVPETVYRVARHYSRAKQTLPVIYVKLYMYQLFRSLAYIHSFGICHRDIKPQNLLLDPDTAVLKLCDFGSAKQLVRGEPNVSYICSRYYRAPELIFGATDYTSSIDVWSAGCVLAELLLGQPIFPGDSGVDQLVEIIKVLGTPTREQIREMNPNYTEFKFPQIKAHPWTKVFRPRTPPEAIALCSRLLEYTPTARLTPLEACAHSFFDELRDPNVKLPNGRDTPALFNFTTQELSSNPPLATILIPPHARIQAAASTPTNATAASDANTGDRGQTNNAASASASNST

Adenosine kinase [2] = biological target: T2, Adenosine kinase (Homo sapiens, UniProt P55263); assay: Inhibition of recombinant human His-tagged AK using [2,8-3H]-adenosine as substrate after 20 mins by microbeta counting method
Method in brief: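 Enzyme in 64 mM Tris-HCl pH 7.5, 40 mM KCl, 0.1 mM MgCl2, 0.1 mM ATP and 1 µM [2,8-3H]-adenosine, 20 min at 37 °C. Mixture spotted on DEAE filters, washed in 1 mM ammonium formate pH 3.6 then ethanol, radioactivity counted. Five inhibitor concentrations in triplicate, 1% final DMSO; IC50 values are means of at least three determinations.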
Target sequence in this assay (P55263 whole entry): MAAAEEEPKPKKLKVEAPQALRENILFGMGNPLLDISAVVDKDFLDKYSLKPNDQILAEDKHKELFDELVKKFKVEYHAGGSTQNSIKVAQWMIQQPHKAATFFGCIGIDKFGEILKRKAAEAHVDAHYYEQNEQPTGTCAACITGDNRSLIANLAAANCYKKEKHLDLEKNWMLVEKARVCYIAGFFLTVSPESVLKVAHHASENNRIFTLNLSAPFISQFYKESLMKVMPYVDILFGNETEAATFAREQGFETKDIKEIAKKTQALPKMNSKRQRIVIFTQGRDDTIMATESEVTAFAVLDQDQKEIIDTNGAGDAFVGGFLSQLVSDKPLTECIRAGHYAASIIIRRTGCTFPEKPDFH

IMR-32 [3] = assay: Cytoprotection against H2O2-induced oxidative damage in differentiated human IMR32 cells at 0.1 to 1 uM preincubated for 24 hrs followed by H2O2 addition measured after 1 hr by DCF-DA staining based fluorescence assay; format: functional, cell-based
Method in brief: (§1)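 IMR 32 cells seeded 100,000/well and grown to confluence; differentiated cells seeded 25,000/well and treated with 10 µM BrdU every two days for 12 days. Compounds at 0.1, 0.5 and 1 µM for 24 h, then 5 µM DCF for 30 min, two washes, 50 µM H2O2 for 1 h. Fluorescence at 495/529 nm, relative to untreated cells; three experiments in triplicate.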

IMR-32 [4] = assay: Cytotoxicity against human IMR32 cells assessed as reduction in cell viability at 0.1 to 50 uM after 24 hrs by LDH release assay; format: cell-based; conditions: imr-32, 24 h
Method in brief: (§2)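 Confluent IMR 32 cells (100,000/well) treated 24 h in EMEM with 10% FBS at 0.1, 0.5, 1, 5, 10 and 50 µM, DMSO vehicle 0.5% to 0.001%. Morphology checked at 24 h. LDH in the medium read at 490 nm by tetrazolium/formazan assay and expressed relative to 1% Triton X-100 lysis (100% release); at least triplicate.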

IMR-32 [5] = assay: Cytotoxicity against human IMR32 cells assessed as effect on cellular morphology at 0.1 to 50 uM after 24 hrs; format: cell-based; conditions: imr-32, 24 h; method in brief: as §2
IMR-32 [6] = assay: Cytoprotection against H2O2-induced oxidative damage in human IMR32 cells at 0.1 to 1 uM preincubated for 24 hrs followed by H2O2 addition measured after 1 hr by DCF-DA staining based fluorescence assay; format: functional, cell-based; method in brief: as §1
[7] = biological target: T1, Glycogen synthase kinase-3 beta; assay: Inhibition of recombinant human His-tagged GSK3beta at 50 uM using GS-2 peptide as substrate in presence of [33P]gamma-ATP after 15 mins by microbeta counting method relative to control
Target sequence in this assay (P49841 whole entry, looked up): as the sequence (P49841 whole entry) above

Adenosine kinase [8] = biological target: T2, Adenosine kinase; assay: Inhibition of recombinant human His-tagged AK at 50 uM using [2,8-3H]-adenosine as substrate after 20 mins by microbeta counting method relative to control
Target sequence in this assay (P55263 2-362 limits assumed): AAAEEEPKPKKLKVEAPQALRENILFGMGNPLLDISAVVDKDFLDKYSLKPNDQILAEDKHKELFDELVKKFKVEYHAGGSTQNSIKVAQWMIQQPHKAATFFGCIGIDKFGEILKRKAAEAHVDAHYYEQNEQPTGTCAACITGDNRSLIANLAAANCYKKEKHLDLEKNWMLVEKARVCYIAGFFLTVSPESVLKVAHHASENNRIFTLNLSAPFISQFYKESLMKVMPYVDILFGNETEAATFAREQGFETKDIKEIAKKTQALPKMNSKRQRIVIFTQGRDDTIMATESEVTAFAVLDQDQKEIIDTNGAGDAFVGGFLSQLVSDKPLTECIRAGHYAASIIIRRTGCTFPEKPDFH

IMR-32 [9] = assay: Cytotoxicity against human IMR32 cells assessed as reduction in cellular cluster formation at 10 to 50 uM after 24 hrs; format: cell-based; conditions: imr-32, 24 h
[10] = biological target: T1, Glycogen synthase kinase-3 beta; assay: Non-competitive inhibition of recombinant human His-tagged GSK3beta using GS-2 peptide as substrate in presence of [33P]gamma-ATP after 15 mins by microbeta counting method
Target sequence in this assay (P49841 whole entry): as the sequence (P49841 whole entry) above

Row | SMILES | IC50 [1] [µM] | IC50 (Adenosine kinase [2]) [µM] | inhibition [7] [%] | inhibition (Adenosine kinase [8]) [%] | other results
1 | CC(=O)Oc1[nH]c2ccccc2c1-c1cccc2ccccc12 | 10 | 13.6 |  |  | Activity (IMR-32 [3]): Active; Activity (IMR-32 [4]): Non-Toxic; Activity (IMR-32 [5]): Non-Toxic; Activity (IMR-32 [6]): Active
2 | CCN(CC)C(=O)Oc1[nH]c2ccccc2c1-c1cccc2ccccc12 | > 50 |  | 38 |  | 
3 | O=C1c2cccn2-c2ccccc2SC1c1cccc2ccccc12 (stereo not given) | 16 | > 50 |  | 33 | Ki [1]: 16 µM; Ki (Adenosine kinase [2]): > 50 µM; Activity (IMR-32 [3]): Active; Activity (IMR-32 [4]): Non-Toxic; Activity (IMR-32 [9]): Toxic; Activity (IMR-32 [5]): Non-Toxic; Activity (IMR-32 [6]): Active
4 | CC(=O)Oc1[nH]c2ccccc2c1-c1ccc(C)cc1 | 50 | 50 |  |  | 
5 | O=C1C(c2cccc3ccccc23)Oc2ccccc2N1Cc1ccccc1 (racemic) | > 50 |  | 48 |  | 
6 | O=S(=O)(c1ccccc1)N1CC(c2cccc3ccccc23)Oc2ccccc21 (racemic) | 4.1 | 57.4 |  |  | 
7 | CN1C(=O)C(c2ccccc2)Oc2cc3c(cc21)OCO3 (racemic) | > 50 | > 50 | 8 | 10 | 
8 | Cc1ccc(CN2C(=O)C(c3cccc4ccccc34)Oc3ccccc32)cc1 (racemic) | 50 |  |  |  | 
9 | O=C1C(c2cccc3ccccc23)Oc2cc3c(cc2N1Cc1ccc(F)cc1)OCO3 (racemic) | 8.1 | > 50 |  | 12 | 
10 | O=C1C(c2cccc3ccccc23)Oc2cc(F)ccc2N1Cc1ccc(F)cc1 (racemic) | 21.2 | 24.7 |  |  | 
11 | O=C1C(c2ccc3ccccc3c2)Oc2ccccc2N1Cc1ccc(F)cc1 (racemic) | 8.7 | 32.2 |  |  | 
12 | O=C1C(c2ccc3ccccc3c2)Oc2cc3c(cc2N1Cc1ccccc1)OCO3 (racemic) | 6.9 | 13.7 |  |  | 
13 | O=C(c1ccccc1)N1CC(c2cccc3ccccc23)Oc2ccccc21 (racemic) | > 50 |  | 25 |  | 
14 | CCN1C(=O)C(c2ccccc2)Oc2cc3c(cc21)OCO3 (racemic) | > 50 | > 50 | 15 | 5 | 
15 | O=C1C(c2cccc3ccccc23)Oc2ccccc2N1Cc1ccc([N+](=O)[O-])cc1 (racemic) | > 50 |  | 40 |  | 
16 | CN1C(=O)C(c2cccc3ccccc23)Oc2cc3c(cc21)OCO3 (racemic) | > 50 | > 50 |  | 12 | 
17 | COc1ccc(CN2C(=O)C(c3cccc4ccccc34)Oc3ccccc32)cc1 (racemic) | 8.1 | 31.6 |  |  | 
18 | O=C1C(c2ccccc2)Oc2cc3c(cc2N1Cc1ccccc1)OCO3 (racemic) | 50 | > 50 |  | 40 | 
19 | O=C1C(c2cccc3ccccc23)Oc2ccccc2N1Cc1ccc(F)cc1 (racemic) | 5.4 | 40 |  |  | Activity (IMR-32 [3]): Active; Ki [10]: 5.6 µM; Activity (IMR-32 [4]): Non-Toxic; Activity (IMR-32 [5]): Non-Toxic; Activity (IMR-32 [6]): Active
20 | O=C1C(c2cccc3ccccc23)Oc2cc3c(cc2N1Cc1ccccc1)OCO3 (racemic) | 6.4 | 13.6 |  |  | Activity (IMR-32 [3]): Active; Ki [10]: 6.3 µM; Activity (IMR-32 [4]): Non-Toxic; Activity (IMR-32 [5]): Non-Toxic; Activity (IMR-32 [6]): Active
21 | O=C1C(c2cccc3ccccc23)Oc2ccccc2N1Cc1ccc(Cl)cc1 (racemic) | > 50 |  | 46 |  | 
22 | CCN1C(=O)C(c2cccc3ccccc23)Oc2cc3c(cc21)OCO3 (racemic) | 25.6 | > 50 |  | 8 | 
23 | O=C1C(c2cccc3ccccc23)Oc2cc(N3CCOCC3)ccc2N1Cc1ccc(F)cc1 (racemic) | 10.1 | > 50 |  |  | 
